Only some compounds are listed: those with a hit (about 4% of all), similar ones and a draw of the others.
iPSC survival up: increases survival of single human iPS cells; survival enhancement, % at 20 µM; hiPSC single-cell survival, ATPlite luminescence; 100% = ROCK inhibitor wells, 0% = DMSO; 0.044% of 360,000 active; AID 602274; in the data active = survival enhancement above about 18%;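 note: cells exposed to compounds for 16 hours before the ATP read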
FAS TE block: FAS thioesterase (human) inhibition; AID 602261; 0.67% of 360,000 active; recombinant FAS-TE, OMFH fluorogenic substrate, fluorescence endpoint; P49327; inhibition, % at 15 µM;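 active = compounds whose normalised, plate-corrected inhibition of enzyme fluorescence in the single-dose primary screen is 50% or more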;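 note: 0% = DMSO with enzyme and 100% = substrate without enzyme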
SENP1 FRET inh: inhibitors of human SENP1 SUMO protease catalytic domain. inhibition, % at 10 µM. 0.21% of 360,000 active. recombinant SENP1 catalytic domain, CyPet-SUMO1-YPet FRET cleavage. AID 624204;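 active = inhibition at least 30% at 10 µM, raw YFP signal under a set limit, fluorescence ratio 0.5 to 1.5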;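 note: 0% = enzyme with DMSO and 100% = no enzyme wells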
Target sequence (Q9P0U3 419-644 limits assumed): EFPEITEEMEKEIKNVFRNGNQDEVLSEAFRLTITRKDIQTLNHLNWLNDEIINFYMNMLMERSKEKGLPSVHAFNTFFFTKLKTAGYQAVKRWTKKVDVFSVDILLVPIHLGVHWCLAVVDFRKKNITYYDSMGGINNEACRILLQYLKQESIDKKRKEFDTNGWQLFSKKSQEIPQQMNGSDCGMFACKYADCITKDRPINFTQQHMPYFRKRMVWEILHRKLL
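system = hSENP1 catalytic domain, recombinant | reagent = SFCypet-SUMO1-SFYpet substrate at 25 nM | doses = one dose per compound, 10 µM, 0.5% DMSO | incubation = enzyme reaction for 50 min at room temperature, dark | measured by = FRET, CFP and YFP emission | controls = no-enzyme low, enzyme-DMSO high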
GRIN3A LBD mod: NR3A (human) ligand-binding domain modulation. NR3A LBD differential scanning fluorimetry, Tm shift; 0% = protein alone, 100% = glycine-bound protein. Tm shift relative to glycine control, % at 25 µM. 2.5% of 340,000 active;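 active = melting temperature shift of at least 10% of the positive control shift, at one fixed dose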
Arrestin-AP2 inh: inhibitors of human beta-arrestin and AP2 interaction | FITC-arrestin peptide / GST-AP2 beads, flow cytometry; AP2 beta2 appendage carries R879A mutation | inhibition, % at 10 µM | 0.31% of 340,000 active;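 active = inhibition above a set limit, near 3 SD of compounds lacking own fluorescence, cut at about 54% in these data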;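 note: plate controls were DMSO wells for no effect and 5 µM unlabelled arrestin peptide for full effect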
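Measured by: flow cytometry, FL1 (488/535 nm); Material: AP2 appendage R879A on GSH beads; Evaluation: percent response; Timing: pre-incubation 12 min, peptide binding 1 h, room temperature; Also added: 50 nM FITC-arrestin peptide; Medium: PBS with 0.05% Tween 20 and 0.1% BSA.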
Cardio protect: modulators protecting cardiomyocytes from myocardial damage | H9c2 cardiomyocytes, H2O2 injury protection, ATPLite, 2 h | protection from H2O2 cell death, % at 20 µM | 0.63% of 360,000 active | AID 588492;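 active = compounds giving at least 50% protection of heart cells from peroxide-induced death in the single-dose screen, raw or plate-pattern-corrected value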;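 note: 0% = DMSO wells with peroxide and 100% = DMSO wells without peroxide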
Numbers without * were called inactive; nt = no result shown.

SMILES	iPSC survival up	FAS TE block	SENP1 FRET inh	GRIN3A LBD mod	Arrestin-AP2 inh	Cardio protect
O=C(Nc1c2c(nn1-c1ccccc1)CS(=O)C2)c1ccco1 (configuration not stated)	0	-4	1	17*	-6	2
O=C1CC(c2ccccc2)Sc2ccccc2N1 (configuration not stated)	5	-6	5	4	10	-4
COc1ccc(-c2cc(-c3nnc(COC(=O)c4ccncc4)o3)c3ccccc3n2)cc1OC	1	10	-36	-2	1	79*
Cc1cc(C(=O)Nc2ccc(S(=O)(=O)N3CCOCC3)cc2)c(C)o1	0	5	0	1	23	1
CCOC(=O)C1=C(COC(=O)CCS(=O)(=O)c2ccc(C)cc2)NC(=O)NC1C (configuration not stated)	0	-6	-1	0	13	0
Cc1ccc(F)c(S(=O)(=O)NC(=O)C2(C)CCN2C(=O)Cc2cc(F)ccc2F)c1 (configuration not stated)	2	-3	1	nt	nt	0
Cc1ccc(C(=O)NCCSC2CCCCC2)cc1S(=O)(=O)Nc1ccccc1	0	30	1	16*	-2	-3
O=C(Cc1nnc(NC(=O)c2ccccc2)s1)N/N=C/c1cccc(O)c1	0	-2	-1	41*	0	7
Cc1noc(C)c1NC(=O)N1C[C@H](O)COC[C@H]2O[C@@H](CC(=O)NCC3CCCCC3)CC[C@@H]21	nt	nt	4	nt	nt	nt
O=S(=O)(c1ccccc1)[C@@]1(c2ccccc2)C[C@@H]2ON=C(c3cccc(Br)c3)[C@@H]2C1	-2	55*	-1	0	-5	-7
Cc1ccc(OCC(=O)NCCC2=CCCCC2)cc1	-2	-1	4	1	17	9
CCOc1ccc(-c2nc(CSCC(=O)NC3CC3)c(C)o2)cc1	0	-2	1	-2	-2	1
CCc1nc2ccc(C(=O)NCCOc3ccc(OC)cc3)cn2c1N(C=O)Cc1ccc(OC)cc1	1	-1	-2	nt	nt	-4
COc1ccc(COC(=O)CCCN=C2NS(=O)(=O)c3ccccc32)cc1F	5	-4	2	nt	nt	-6
Cc1ccc(CNC(=O)CN(C(=O)C2(C)CC(=O)N=C3C=CC=CN32)c2ccc(F)cc2)cc1 (configuration not stated)	0	-6	2	0	0	7
Cc1ccc(OCc2nnc(SCC(=O)N3CCOCC3)n2C)cc1	-2	-4	0	16*	-14	4
Cc1ccc(NC(NC(=O)c2cccs2)C(Cl)(Cl)Cl)cc1C (configuration not stated)	-2	27	2	12*	-10	-35
Cn1c(/C=N/NC(=O)c2ccccc2)nc2ccccc21	0	-2	0	4	-5	65*
COc1ccc(C=CC(=O)c2ccc(OC)c(OC)c2)cc1O	-4	-7	-7	nt	nt	15
CCOC(=O)c1c(C)[nH]c(C)c1C(=O)COC(=O)/C=C/c1ccc(OC(F)F)cc1	0	20	-1	-1	15	4
O=C(Cc1ccccc1F)Nc1ccc2c(c1)CCC2	-1	5	-2	1	3	-9
COc1cc2nc(NC(=O)c3ccco3)sc(=O)c2cc1OC	-1	-3	1	15*	-2	0
CCCCN(C=O)c1c(CC)nc2ccc(C(=O)N3CCN(S(=O)(=O)CC)CC3)cn12	-2	-6	0	nt	nt	-3
COCc1c(C(=O)N/N=C/c2cccc3ccccc23)nnn1-c1nonc1N	2	-4	0	31*	23	4
COc1cccc(NC(=O)CSc2nc3c([nH]c4ccccc43)c(=O)n2C)c1	-3	-6	1	38*	0	7
SMILES	iPSC survival up	FAS TE block	SENP1 FRET inh	GRIN3A LBD mod	Arrestin-AP2 inh	Cardio protect
CCOC(=O)C1=C(N)n2c(s/c(=C\c3ccncc3)c2=O)=C(C(=O)OCC)C1c1ccncc1 (configuration not stated)	0	-2	3	-2	10	32
COc1ccc2c(/C=N/NS(=O)(=O)c3ccc(C)cc3)c[nH]c2c1	0	2	-9	33*	7	1
Cc1nn(-c2ccccc2)c(C)c1/C=N/NC(=O)c1cc(O)cc(O)c1	0	-6	0	-17	-6	15
CC(C)(C)c1ccc(S(=O)(=O)NC(=O)C2(C)CCN2C(=O)Cc2ccc(-c3ccccc3)cc2)cc1 (configuration not stated)	1	1	1	nt	nt	-1
COc1ccc(C(=O)c2ccc3oc(-c4ccc(OC)cc4)c(-c4ccc(O)cc4)c3c2)cc1	-1	18	0	11*	11	-15
CC1CCN(C(=O)COC(=O)c2n[nH]c3ccccc23)CC1	-1	-7	2	-2	9	-20
CCN(c1cccc(C)c1)S(=O)(=O)c1cc2[nH]c(=O)c(=O)[nH]c2cc1C	0	10	-1	nt	nt	18
COc1ccc(Oc2ccc(N/C=C3\CCCC3=O)cc2)cc1	-1	-4	-24	-11	-3	-2
CC(=O)c1cccc(Nc2nc(-c3ccccc3)nc3ccccc23)c1	1	13	1	23*	-8	28
CC(=O)NC(c1ccc(F)c(F)c1)c1nc(-c2ccccc2C)cs1 (configuration not stated)	-3	6	1	nt	nt	-8
Cc1cccc([C@@H]2[C@@H]3C(=O)N(Cc4ccccc4)C(=O)[C@@H]3[C@]3(Cc4ccccc4)C(=O)N(c4cccc(Cl)c4)C(=O)N23)c1	2	82*	2	4	4	0
C/C(=N\NC(=O)C(C)Oc1ccc([N+](=O)[O-])cc1)c1ccccn1 (configuration not stated)	-2	13	2	-1	-1	50*
COc1ccc(-c2cc(C(=O)Nc3ccccc3N3CCOCC3)c3ccccc3n2)cc1OC	1	41	-3	-2	-11	62*
O=C(C1CCCN1S(=O)(=O)c1ccc(Cl)c(Cl)c1)N1CCOCC1 (configuration not stated)	4	-4	0	10*	0	0
Cc1ccc([C@H]2N[C@]3(CCCN(Cc4ccc(Cl)cc4)C3=O)[C@H]3C(=O)N(C)C(=O)[C@@H]23)cc1	-1	-4	2	nt	nt	1
O=C(CCn1c2c(c3ccccc31)CCCC2)NNC(=O)c1ccc(Cl)c([N+](=O)[O-])c1	-1	26	-4	20*	0	-8
O=C(Nc1ccccc1-c1ccccc1)c1cccc(C(F)(F)F)c1	-2	28	4	18*	-8	1
COc1ccc(C(=O)Nc2cccc(/C(C)=N\NC(=O)c3ccoc3C)c2)cc1OC	0	2	0	3	-7	19
O=C(CCN1C(=O)/C(=C/c2ccc(F)cc2)SC1=S)NCCc1ccc(O)cc1	0	16	3	16*	8	-14
COc1ccc(CN2C(=O)CSCC2(C)C(=O)Nc2ccc3c(c2)OCCO3)cc1 (configuration not stated)	nt	nt	1	nt	nt	nt
